Compound activity: PubChem BioAssay, Johns Hopkins Ion Channel Center
hERG rescue = compounds protecting human hERG from proarrhythmic drug block; Q12809; CHO-hERG, FluxOR thallium flux, dofetilide IC70 present; activation (rescue from dofetilide block), less the hit threshold, % at 10 µM; hit rate 0.51% among 310,000; AID 1511;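 active = activation above the mean of controls blocked by dofetilide plus 5 SD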;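 note: thallium influx through hERG after potassium depolarization seen as dye fluorescence rise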
Kir21 inh = blocks the mouse Kir2.1 inward-rectifier potassium channel; P35561; HEK293-Kir2.1, FluxOR thallium flux fluorescence; stronger effect = lower value; B-score at 10 µM; hit rate 0.85% among 310,000; AID 1672;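 active = fluorescence ratio B-score at or below minus 3 SD of library scores, with starting-brightness B-score within 2 SD, cut at about -4.2 in these data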;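 note: channel flux triggered by added potassium and thallium sulfate stimulus; B-score of peak minus minimum fluorescence over baseline after thallium stimulus; more negative B-score means stronger Kir2.1 block with less thallium influx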
KCNQ1 act = potentiators or activators of human KCNQ1 potassium channel; P51787; CHO-K1 KCNQ1, thallium flux FluxOR fluorescence; stronger effect = higher value; B-score at 10 µM; hit rate 0.35% among 310,000;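 active = fluorescence ratio B-score, a plate-corrected score, at least three library SD, with initial intensity B-score within 5 SD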
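Doses: Single concentration per compound, DMSO matched to controls | Test system: KCNQ1-transfected CHO-K1 cells | Timing: 90 min dye loading and 20 min compound exposure, both at room temperature | Measured by: Kinetic FluxOR thallium fluorescence, 10-s 1-Hz baseline, 110-s post-stimulus read | Medium: Assay buffer with matched DMSO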
KCNK9 inh = blocks the human KCNK9 two-pore domain potassium channel | Q9NPC2 | HEK293 KCNK9, FluxOR thallium flux fluorescence; stronger effect = lower value | hit rate 1.2% among 310,000 | B-score at 10 µM;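 active = ratio B-score over 3 SD below the library mean, with starting fluorescence within 5 SD of its mean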;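 note: negative B-score means less thallium flux so channel inhibition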
KCNQ1 inh = inhibitors of human KCNQ1 potassium channel | CHO-K1 KCNQ1, FluxOR thallium flux fluorescence; stronger effect = higher value | B-score at 10 µM | hit rate 1.3% among 310,000;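 active = compounds whose thallium flux B-score, printed positive for inhibition, exceeds three library SD while starting fluorescence stays within three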;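 note: channel opened by potassium depolarization with thallium stimulus after 20 min compound exposure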
KCNK3 block = human KCNK3 channel inhibition, primary screen. O14649. CHO-KCNK3 thallium flux, FluxOR fluorescence; stronger effect = lower value. B-score at 10 µM. hit rate 0.84% among 340,000. AID 602410;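 active = B-score under library mean minus 4 SD, starting fluorescence ratio at most library mean plus 5 SD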;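 note: more negative B-score means stronger inhibition of thallium flux through KCNK3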
Target sequence (O14649 whole entry, looked up): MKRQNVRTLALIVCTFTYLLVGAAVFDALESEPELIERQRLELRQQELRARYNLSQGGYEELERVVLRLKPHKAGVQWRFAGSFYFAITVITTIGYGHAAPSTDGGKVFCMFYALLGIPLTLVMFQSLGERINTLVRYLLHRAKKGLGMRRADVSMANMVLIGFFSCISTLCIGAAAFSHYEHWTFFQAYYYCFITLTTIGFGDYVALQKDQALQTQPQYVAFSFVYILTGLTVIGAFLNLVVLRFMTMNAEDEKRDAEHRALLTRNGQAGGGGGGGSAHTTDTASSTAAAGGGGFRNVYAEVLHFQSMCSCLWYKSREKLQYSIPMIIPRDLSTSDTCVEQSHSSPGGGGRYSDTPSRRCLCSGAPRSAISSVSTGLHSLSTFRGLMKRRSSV
KCNK9 inh conf = human KCNK9 inhibitor confirmation; shares compounds with KCNK9 inh; HEK293 KCNK9 cells, FluxOR thallium flux fluorescence; inhibition, % at 10 µM; hit rate 43% among 4,900; AID 492992;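 active = thallium signal inhibited by more than 5 SD of the compound-free buffer control wells, on both duplicate plates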;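 note: 0% = assay buffer control wells without compound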
Kir2-1 spec = selectivity of KCNK9 modulators against mouse Kir2.1. shares compounds with KCNK9 inh. hit rate 4% among 4,900. inhibition, % at 10 µM. Kir2.1 cells, FluxOR thallium flux fluorescence. AID 492993;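 active = thallium signal drop more than 5 SD beyond the mean of the no-compound control wells, seen in both duplicate plates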;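 note: signal is fluorescence rise after thallium addition divided by baseline fluorescence; plate controls were assay buffer only for no effect and full block by chlorpromazine control for full effect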
HEK293 Tl ctr = non-induced cell nonspecific activity of KCNK9 modulators. shares compounds with KCNK9 inh. non-induced KCNK9-HEK293, FluxOR thallium flux. inhibition, % at 10 µM. hit rate 40% among 4,900;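 active = thallium signal drop beyond 5 SD of the untreated control mean, on both duplicate plates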;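 note: plate controls were buffer only IC0 wells for no effect and SID17386958 at its maximal inhibitory level for full effect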
* marks the source's active call; other numbers are inactive results; i = inactive; · = no result shown. Only some compounds are listed: those with a hit (about 3.7% of all), similar ones and a draw of the others.

SMILES | hERG rescue | Kir21 inh | KCNQ1 act | KCNK9 inh | KCNQ1 inh | KCNK3 block | KCNK9 inh conf | Kir2-1 spec | HEK293 Tl ctr
CCn1c(COc2cccc(C)c2)nc2ccccc21 | -7 | -0.37 | i | i | i | i | · | · | ·
COc1ccc(-n2c(SCC(=O)Nc3ccc4c(c3)OCO4)nc3ccccc3c2=O)cc1 | -7 | 1.3 | i | -9.3* | i | i | 38%* | i | 36%*
CC(Sc1nnc(C2CC2)n1C)C(=O)Nc1ccc(N2CCOCC2)cc1 (centres undefined) | · | · | · | · | · | i | · | · | ·
CCCCOC1CC(c2ccc(OCc3ccc(OC)cc3)c(OC)c2)N(C)O1 (centres undefined) | -2 | 1.7 | i | i | i | i | i | i | i
O=C(COC(=O)c1cc(S(=O)(=O)N2CCCCC2)ccc1N1CCOCC1)c1ccc(F)cc1 | -11 | -2.4 | i | i | i | i | · | · | ·
Cc1ccc(S(=O)(=O)c2nc(Cc3ccccc3)oc2N2CCOCC2)cc1 | · | · | · | · | · | i | · | · | ·
CCc1ccc(OCC(=O)NC(=S)Nc2cccc(CO)c2)c(Br)c1 | -8 | 0.17 | i | i | i | i | · | · | ·
CCN1C(=O)/C(=C\c2ccc(-c3ccc([N+](=O)[O-])cc3OC)o2)SC1=Nc1cccc(C(=O)O)c1 | -2 | 1.3 | i | i | i | i | i | i | i
Cc1noc(C)c1CSc1nc2sc(C)c(C)c2c(=O)n1-c1ccccc1 | -6 | 0.59 | i | i | i | i | · | · | ·
CCCCn1c(SCc2nc3ccccc3s2)nc2ccccc2c1=O | -8 | 0.04 | i | -12* | i | i | 68%* | i | 40%*
COc1ccc(NC(=O)COC(=O)CC2CC3CCC2C3)c([N+](=O)[O-])c1 (centres undefined) | 2 | 0.44 | i | i | i | i | · | · | ·
C=C1CCC2C(C)(C)[C@H](O)CC[C@@]2(C)[C@@H]1COc1cc(=O)oc2ccccc12 (some centres undefined) | -19 | 0.3 | i | -13* | i | i | 60%* | i | 26%*
O=C(OCc1nnc(-c2ccc(Cl)cc2)o1)c1ccc(O)cc1 | -8 | -0.66 | i | i | i | i | · | · | ·
CCOC(=O)c1ccc(-n2c(C)nc3c(cnn3-c3ccccc3Cl)c2=O)cc1 | -17 | 1.2 | i | i | i | i | i | i | i
Cc1cc(NC(=O)C(C)C)ncc1NC(=O)c1ccccn1 | -1 | 1.2 | i | i | i | i | i | i | i
Cc1c(C(=O)Nc2ccc(-c3nnc4n3CCCCC4)cc2)oc2c1ccc1ccccc12 | -8 | 1.8 | i | -12* | i | i | i | i | 30%*
CCC1SC2=NC(C)=C(C(=O)OCCOC)C(/C=C/c3ccccc3OC)N2C1=O (centres undefined) | -14 | -0.3 | i | i | i | i | i | i | 34%*
CCOC(=O)N1CCC(n2c(SCC(=O)NCc3ccccc3)nc3ccccc3c2=O)CC1 | -15 | -1.3 | i | i | i | i | · | · | ·
CCOC(=O)CN1C(=O)C(Sc2n[nH]c(-c3ccc(O)cc3)n2)CCc2ccccc21 (centres undefined) | -20 | 1.3 | i | -9.4* | i | i | 36%* | i | i
CCC(=O)NC(=S)NNC(=O)c1ccc(O)cc1 | -5 | -0.84 | i | -8.2* | i | i | i | i | 27%*
COC(=O)C(CC(=O)c1ccccc1)CC(=O)c1ccccc1 | -4 | -0.12 | i | i | i | i | · | · | ·
COc1ccccc1OCCNC(=O)CCC(=O)N1CCOCC1 | · | · | · | · | · | i | · | · | ·
Cc1cccc(N2CCN(Cc3nc(CC4CC4)no3)CC2)n1 | -10 | 1.6 | i | i | i | i | · | · | ·
Cc1nnc(SCC(=O)N(CCC#N)c2ccc3c(c2)OCCO3)s1 | · | · | · | · | · | i | · | · | ·
